From ChEMBL document CHEMBL5338787, “Discovery of Novel Bruton's Tyrosine Kinase PROTACs with Enhanced Selectivity and Cellular Efficacy” (J Med Chem, 2023) come the findings set out here.

Calls of active or inactive are those of the source. The calls are words filed in the database; no cut-off is given here.

For assay [1], the system named is MINO. Put plainly: Induction of apoptosis in human MINO cells assessed as decrease in PARP level measured after 48 hrs by Western blot analysis. In kind it is functional, cell-based. To be noted: dose 0.15-3000 nM. In a few lines:
(§1)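 TMD8 or Mino cells (2 × 10^6 per well) exposed 48 h to 3000–0.15 nM (3-fold dilution) or 1% DMSO. Lysates BCA-normalised, 8–30 μg per lane on 4–20% Tris-glycine gels, transferred to nitrocellulose, probed with antibodies, HRP chemiluminescence detection and densitometry. Representative of two independent experiments.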
On the technique in general: Immunoblotting shows a protein as a band on a membrane.

In assay [2] the test system is TMD8. Put plainly: Induction of apoptosis in human TMD8 cells assessed as increase in cleaved PARP level measured after 48 hrs by Western blot analysis. Format: functional, cell-based. As to conditions: dose 0.15-3000 nM. In a few lines: as §1
Assay [3] concerns MINO. Briefly: Induction of apoptosis in human MINO cells at 333 nM for 48 hrs by Annexin-V/propidium iodide staining based flow cytometric analysis. Format: functional, cell-based. In short, it runs like this:
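Cells plated at 2 × 10^6 per well and treated 48 h at 3,000–0.15 nM (3-fold dilutions) or 1% DMSO. Harvested, washed in cold PBS, stained with Annexin V Alexa Fluor 488/propidium iodide, analysed by flow cytometry for % live, apoptotic and necrotic cells. Mean of two independent experiments.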

Assay [4] deals with MINO. Briefly: Induction of apoptosis in human MINO cells assessed as increase in cleaved PARP level measured after 48 hrs by Western blot analysis. As to conditions: dose 0.15-3000 nM. Format: functional, cell-based. In a few lines: as §1
Assay [5] relates to MINO. Put plainly: Induction of apoptosis in human MINO cells assessed as increase in cleaved caspase 3 level measured after 48 hrs by Western blot analysis. Format: functional, cell-based. As to conditions: dose 0.15-3000 nM. In short, it runs like this:
as §1

Assay [6] has as its system TMD8. Briefly: Induction of apoptosis in human TMD8 cells assessed as downregulation in Bcl-2 level measured at 0.15 to 3000 nM after 48 hrs by Western blot analysis. In kind it is functional, cell-based. As to conditions: dose 0.15-3000 nM. In short, it runs like this: as §1
For assay [7], the target named is Tyrosine-protein kinase BTK (Homo sapiens, UniProt Q06187). Briefly: Binding affinity to full length BTK (unknown origin) assessed as dissociation constant measured at 37 degree C by TR-FRET assay. (In general: Time-resolved FRET reads energy transfer from a long-lived donor to a nearby acceptor.)
Assay [8] has as its target T1, Protein cereblon/Tyrosine-protein kinase BTK (Homo sapiens, UniProt Q06187+Q96SW2). Briefly: PROTAC activity at BTK/CRBN protein protein interaction in human Ramos cell assessed as degradation of BTK preincubated with proteasome inhibitor bortezomib for 2 hrs followed by compound addition at 111 nM for 4 hrs measured by Western blot analysis. Format: cell-based. In short, it runs like this: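 Ramos cells were pre-treated for 2 h with bortezomib (proteasome inhibitor) or MLN-4924 (NEDD8-activating enzyme inhibitor), then given 111 nM degrader for 4 h. BTK level was assessed by western blot.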

For assay [9], the system named is TMD8. Briefly: Cytotoxicity against human TMD8 cells incubated for 48 hrs by celltitre glo 2.0 assay. In kind it is functional, cell-based. To be noted: TMD8, 48 h.
Assay [10] has as its system TMD8. Put plainly: Induction of apoptosis in human TMD8 cells assessed as decrease in caspase 3 level measured after 48 hrs by Western blot analysis. Format: functional, cell-based. As to conditions: dose 0.15-3000 nM. In short, it runs like this:
as §1

The target in assay [11] is T1, Protein cereblon/Tyrosine-protein kinase BTK. Put plainly: PROTAC activity at BTK/CRBN protein protein interaction in human Ramos cell assessed as degradation of BTK incubated at 111 nM for 17 hrs in presence of GDC-0853 at 1 uM measured by Western blot analysis. In kind it is cell-based.

T1 sequence (Q06187 2-659 limits assumed): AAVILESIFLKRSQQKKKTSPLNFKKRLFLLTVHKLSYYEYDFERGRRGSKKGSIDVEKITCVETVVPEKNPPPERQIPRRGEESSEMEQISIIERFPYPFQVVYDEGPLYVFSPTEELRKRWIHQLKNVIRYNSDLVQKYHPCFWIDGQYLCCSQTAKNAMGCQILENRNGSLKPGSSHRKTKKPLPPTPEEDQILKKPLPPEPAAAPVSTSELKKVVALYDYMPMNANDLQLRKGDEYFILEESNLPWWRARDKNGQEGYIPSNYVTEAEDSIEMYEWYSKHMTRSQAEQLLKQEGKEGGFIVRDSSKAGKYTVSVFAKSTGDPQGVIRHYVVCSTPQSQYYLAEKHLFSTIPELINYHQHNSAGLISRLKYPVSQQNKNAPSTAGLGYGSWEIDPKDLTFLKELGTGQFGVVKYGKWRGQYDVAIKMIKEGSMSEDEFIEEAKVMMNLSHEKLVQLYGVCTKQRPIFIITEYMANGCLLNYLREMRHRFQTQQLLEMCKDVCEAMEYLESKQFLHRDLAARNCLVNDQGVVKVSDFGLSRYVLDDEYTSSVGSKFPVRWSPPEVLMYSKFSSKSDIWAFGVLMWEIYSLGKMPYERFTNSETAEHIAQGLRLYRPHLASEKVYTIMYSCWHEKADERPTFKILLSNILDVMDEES
T1 sequence (Q96SW2 whole entry partner): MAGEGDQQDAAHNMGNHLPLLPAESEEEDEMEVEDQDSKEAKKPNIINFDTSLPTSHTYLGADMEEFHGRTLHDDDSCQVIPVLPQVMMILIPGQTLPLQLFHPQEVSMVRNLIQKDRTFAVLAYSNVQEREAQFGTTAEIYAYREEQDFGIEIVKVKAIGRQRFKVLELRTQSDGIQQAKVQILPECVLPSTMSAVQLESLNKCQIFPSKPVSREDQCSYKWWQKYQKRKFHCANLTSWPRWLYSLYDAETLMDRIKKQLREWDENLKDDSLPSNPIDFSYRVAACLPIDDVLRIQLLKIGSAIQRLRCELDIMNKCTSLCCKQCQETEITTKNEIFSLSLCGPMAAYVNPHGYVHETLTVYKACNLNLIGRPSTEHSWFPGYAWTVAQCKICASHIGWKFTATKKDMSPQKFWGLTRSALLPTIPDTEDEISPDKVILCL
Chain of Tyrosine-protein kinase BTK (Q06187 whole entry): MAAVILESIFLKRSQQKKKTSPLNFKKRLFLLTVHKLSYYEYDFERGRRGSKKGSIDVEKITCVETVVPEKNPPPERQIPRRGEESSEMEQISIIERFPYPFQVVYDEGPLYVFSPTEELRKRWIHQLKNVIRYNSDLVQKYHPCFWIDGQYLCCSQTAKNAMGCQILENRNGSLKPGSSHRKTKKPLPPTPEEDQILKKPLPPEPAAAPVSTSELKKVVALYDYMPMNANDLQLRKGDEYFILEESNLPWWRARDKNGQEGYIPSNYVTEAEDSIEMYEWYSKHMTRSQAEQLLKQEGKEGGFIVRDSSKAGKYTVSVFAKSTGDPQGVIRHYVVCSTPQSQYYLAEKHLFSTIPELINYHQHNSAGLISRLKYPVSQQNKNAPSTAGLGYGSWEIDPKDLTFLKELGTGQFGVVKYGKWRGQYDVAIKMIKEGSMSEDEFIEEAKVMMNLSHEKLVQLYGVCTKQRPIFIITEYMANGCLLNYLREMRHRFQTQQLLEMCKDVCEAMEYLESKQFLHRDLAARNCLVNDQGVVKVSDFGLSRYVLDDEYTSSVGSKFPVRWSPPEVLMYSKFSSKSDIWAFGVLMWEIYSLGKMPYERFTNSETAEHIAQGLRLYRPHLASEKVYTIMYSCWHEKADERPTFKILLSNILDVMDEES

A word on the Kd: it is the free concentration of one partner at which half of the binding sites on the other are occupied at equilibrium, for simple one-to-one binding. Broadly, the IC50 is the midpoint of a concentration-inhibition curve. Read a low IC50 as greater potency in that assay. On to `C[C@H]1CN(C(=O)CNc2cccc3c2C(=O)N(C2CCC(=O)NC2=O)C3=O)CCN1c1ccc(Nc2cc(-c3ccnc(N4CCn5c(cc6c5CC(C)(C)C6)C4=O)c3CO)cn(C)c2=O)nc1` (stereo partly specified), for which the result with MINO [1], in the assay on TMD8 [2], with MINO [3], in the assay with MINO [4], in the assay on MINO [5] and with TMD8 [6] was Active. Besides, the result in the assay on TMD8 [10] was Active. In assay [7], the Kd came out at 2.28 nM. The outcome in [8] and in assay [11] was inactive. For the same compound, it took 1.4 nM to reach half-maximal inhibition in the assay with TMD8 [9] (IC50).
